# Source: PubChem BioAssay
# This is a sample that favours compounds with a hit; in the whole collection about 1.9% have one here.
# M4 antag = human M4 muscarinic receptor antagonists, primary screen, CHO cells, Fluo-8 calcium fluorescence | Muscarinic acetylcholine receptor M4 (Homo sapiens), P08173 | CHO-hM4 cells, ACh EC80 | inhibition, % at 3 µM | hit rate 0.73% among 360,000;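 active means inhibition above its plate's cutoff, the mean inhibition of sample wells plus 3 SD, cut at about 27% in these data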;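 further: 0% = acetylcholine EC80 with DMSO and 100% = DMSO without agonist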
# M4 ag = human M4 muscarinic receptor agonists, primary screen, CHO-K1 cells, Fluo-8 calcium fluorescence; AID 624127, 2012; hit rate 0.14% among 360,000; CHO-K1 hM4/Gqi5; vehicle 0%, full acetylcholine response 100%; activation, % at 3 µM; Muscarinic acetylcholine receptor M4 (Homo sapiens), P08173;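 active means activation above the run mean over all test wells plus 3 SD, cut at about 32% in these data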;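 further: peak over basal fluorescence ratio per well then scaled between controls; 0% = DMSO wells and 100% = acetylcholine at EC100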
# CHRM5 antagonist = human M5 muscarinic receptor antagonists, primary screen, CHO cells, Fluo-8 calcium fluorescence; Muscarinic acetylcholine receptor M5 (Homo sapiens), P08912; CHO-hM5 cells, ACh EC80; inhibition, % at 3 µM; hit rate 0.59% among 360,000;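 active means inhibition above a per-plate cutoff, the mean of that plate's test compounds plus 3 SD, cut at about 27% in these data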;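 further: 0% = acetylcholine EC80 with DMSO and 100% = DMSO without agonist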
# Target sequence (P08912 whole entry, looked up): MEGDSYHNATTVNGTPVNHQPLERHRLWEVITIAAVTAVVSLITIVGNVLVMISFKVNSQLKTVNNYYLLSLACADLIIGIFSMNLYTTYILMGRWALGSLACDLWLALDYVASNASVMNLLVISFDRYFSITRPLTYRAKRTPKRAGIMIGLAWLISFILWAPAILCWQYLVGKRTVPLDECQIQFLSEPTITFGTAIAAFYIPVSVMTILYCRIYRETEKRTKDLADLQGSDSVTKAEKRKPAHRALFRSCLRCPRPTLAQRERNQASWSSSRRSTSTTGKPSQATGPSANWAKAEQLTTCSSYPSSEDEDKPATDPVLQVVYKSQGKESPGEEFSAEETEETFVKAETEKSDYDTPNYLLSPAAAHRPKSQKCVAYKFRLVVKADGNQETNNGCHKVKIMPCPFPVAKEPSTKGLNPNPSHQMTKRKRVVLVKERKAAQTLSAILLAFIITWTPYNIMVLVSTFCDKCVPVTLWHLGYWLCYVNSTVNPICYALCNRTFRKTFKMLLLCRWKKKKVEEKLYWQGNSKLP
# M4 PAM = human M4 muscarinic receptor positive allosteric modulators, primary screen, CHO-K1 cells, Fluo-8 calcium fluorescence; Muscarinic acetylcholine receptor M4 (Homo sapiens), P08173; activation, % at 3 µM; hit rate 0.4% among 360,000; CHO-K1 hM4/Gqi5, ACh EC20; 0% = ACh EC20, 100% = maximal ACh;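 active means activation above its plate's cutoff, the mean activation of sample wells plus 3 SD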
# M5 PAM = human M5 muscarinic receptor positive allosteric modulators, primary screen, CHO-K1 cells, Fluo-8 calcium fluorescence; Muscarinic acetylcholine receptor M5 (Homo sapiens), P08912; CHO-K1 hM5, ACh EC20 PAM; 0% = ACh EC20, 100% = ACh EC100; activation, % at 3 µM; hit rate 0.3% among 360,000; AID 624038, 2012;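 active means activation above the run cutoff, the mean activation of all test compounds plus 3 SD, cut at about 18% in these data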
#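 System: CHO-K1 hM5 cells. Reagent: acetylcholine, EC20 level. Compound dosing: single dose, 3 µM nominal final test concentration. Timing: Post-acetylcholine fluorescence recording 140 s. Detection: Fluo-8 calcium fluorescence. Read-out: % activation, ACh-normalized. Benchmarks: ACh EC20 and EC100 wells. Repeats: singlicate, one well per test compound.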
# CHRM5 agonist = human M5 muscarinic receptor agonists, primary screen, CHO-K1 cells, Fluo-8 calcium fluorescence; activation, % at 3 µM; hit rate 0.19% among 360,000; CHO-K1 hM5 cells; 0% DMSO wells, 100% maximal acetylcholine response; Muscarinic acetylcholine receptor M5 (Homo sapiens), P08912;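 active means activation above the run's mean over test compounds plus 3 SD, cut at about 23% in these data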;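 further: signal is peak over basal fluorescence ratio across the kinetic read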
# * hit, by the source's call.
SMILES,M4 antag,M4 ag,CHRM5 antagonist,M4 PAM,M5 PAM,CHRM5 agonist
Cc1nn(C(=O)c2ccc([N+](=O)[O-])cc2)c(C)c1Br,-3,0,-2,0,3,5
O=C(Nc1cccc(C(F)(F)F)c1)Nc1ccc(N2CCCC2)c(S(=O)(=O)Nc2ccccc2Cl)c1,26,5,28*,-14,-14,-1
COc1ccccc1-c1cc2nc(C)cc(C)n2n1,1,-1,10,-2,-6,-5
COc1cc(CNc2ncnc3c2ncn3[C@H]2CN(Cc3cc(OC)c(OC)c(OC)c3)C[C@@H](CO)O2)cc(OC)c1OC,-21,0,-12,22*,2,-1
CCOC(=O)C(=O)Nc1nnc(Cc2ccc(OC)c(OC)c2)s1,9,-1,-1,7,4,1
O=C(CCn1c(=S)[nH]c2ccccc2c1=O)NCC1CCCO1 (stereo not drawn),-25,1,-3,19*,-4,2
Cc1ccccc1-n1c(Cn2c(=O)sc3ccccc32)nnc1SCC(=O)Nc1nccs1,-5,2,-3,4,2,2
C=C(C)C(=O)Nc1cccc(C2=NOC3(C2)C[C@H](C(N)=O)N(C(=O)c2ccccc2C(=O)c2ccccc2)C3)c1 (stereo partly drawn),3,3,17,5,-5,-2
NNC(=O)CN1C(=O)Nc2ccc(Cl)cc2C1c1ccccc1 (stereo not drawn),45*,0,4,-16,2,-7
CCCCCCCCCCCCCCCC[n+]1ccc(C(N)=O)cc1,12,1,14,-21,-13,-3
O=[N+]([O-])c1cccc(COc2ccc(CN3CCOCC3)cc2)c1,-6,5,10,-10,-16,-3
S=C(NCc1ccncc1)Nc1cccc(Cl)c1,0,5,12,5,-4,3
CC1Sc2ccc(S(=O)(=O)N3CCC(C(=O)Nc4ccc(Cl)cc4)CC3)cc2NC1=O (stereo not drawn),30*,14,33*,-12,-13,0
Cn1cc(CN2CCC(n3nccc3NC(=O)CCOc3ccccc3)CC2)cn1,-10,1,29*,-4,-8,-4
COc1ccccc1N1C(=O)c2cccc3c(N(C)CCO)ccc(c23)C1=O,2,9,8,-3,-3,24*
COc1ccccc1CN1C[C@@H]2C[C@@H](c3ccc(Cl)cc3)N3CCC[C@@]23C1=O,19,1,2,-14,0,-10
O=C(c1ccncc1)N1N=C(c2ccc(Br)cc2)CC1c1ccccc1O (stereo not drawn),6,11,32*,-13,-9,-3
O=C(Nc1ccc(Cl)c(Cl)c1)Nc1ccc(Br)cc1F,18,12,31*,-11,-14,4
Cc1csc2c(N3CCN(C(=O)Nc4ccccc4)CC3)ncnc12,6,15,6,-20,-13,8
O=C(CSc1ccc(Cl)cc1)NNC(=O)c1cccnc1,-3,8,6,1,6,5
Cc1cc(=O)n2nc(N3CCC(C(=O)NCC(C)c4ccccc4)CC3)sc2n1 (stereo not drawn),8,0,7,-8,0,-6
CCc1ccc(Nc2n[n+](-c3ccccc3)c(-c3c(Cl)cccc3Cl)s2)cc1,24,43*,70*,-19,-25,49*
CCN(C[C@H]1N[C@@](CC)(C(=O)OC)[C@H]2C(=O)N(Cc3ccccc3)C(=O)[C@@H]12)C(=O)c1ccccc1,-14,16,4,-7,-11,4
O=C(COC(=O)CCNS(=O)(=O)c1ccccc1)NC1CC1,5,2,4,10,3,0
CCn1c(C)cc2c(c1=O)C(c1ccc3c(c1)OCO3)C(C#N)=C(N)O2 (stereo not drawn),30*,1,19,-13,-23,-8
COCC(C)NC(=S)Nc1ccccc1[N+](=O)[O-] (stereo not drawn),-1,1,-12,5,20*,5
